An excerpt weighted towards active compounds, which were near 2% of everything screened.
TbHK1 inh = blocks Trypanosoma brucei hexokinase 1 activity; recombinant TbHK1, G6PDH-coupled NADH A340; inhibition, % at 10 µM; 220,000 compounds, 0.11% hits; AID 1430;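 active = inhibition of 50% or more in the single-dose primary screen; inactive = inhibition below 50%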
TNF necrop inh = TNF-alpha cell death inhibition in Jurkat FADD-/- cells | 220,000 compounds, 0.068% hits | AID 463075 | activation (protection from cell death), % at 10 µM | Jurkat FADD-/- TNF necroptosis rescue, ATP luminescence, 24 h; 0 = TNF only, 100 = no-TNF cells;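 active = activation, meaning protection from cell death, of at least 50% relative to plate controls; inactive = activation below 50%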;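 note: necroptosis triggered by 40 ng/mL TNF-alpha added together with compound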
Hep lipid drop = hepatic lipid droplet formation modulation. AML12 mouse hepatocytes, oleate lipid droplets, BODIPY imaging. inhibition, % at 6.5 µM. 240,000 compounds, 0.4% hits. AID 1656;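 active = lipid droplet intensity inhibited by at least 50%, with more than 500 cells counted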
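Material: mouse AML12 hepatocyte cell line, fixed after treatment; Timing: compound with oleate, overnight; Technique: high-content imaging of BODIPY-stained droplets and DAPI nuclei; Probe or stimulus: oleate, 100 µM final; Dosing: compound at 6.5 µM only.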
RBBP9 inhibitor = human RBBP9 hydrolase inhibition | O75884 | recombinant RBBP9, FP-Rh probe fluorescence polarization | inhibition, % at 7.94 µM | 220,000 compounds, 0.2% hits;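 active = inhibition above the campaign mean of all tested compounds plus 3 SD, cut at about 14% in these data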;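 note: plate controls were DMSO wells with RBBP9 for no effect and wells lacking RBBP9 protein for full effect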
Target sequence (O75884 whole entry, looked up): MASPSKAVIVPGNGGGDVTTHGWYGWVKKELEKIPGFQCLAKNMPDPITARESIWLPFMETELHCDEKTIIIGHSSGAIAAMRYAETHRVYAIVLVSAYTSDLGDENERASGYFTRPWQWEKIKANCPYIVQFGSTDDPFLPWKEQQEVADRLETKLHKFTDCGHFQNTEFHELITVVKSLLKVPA
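system = RBBP9 protein | input = RBBP9 at 2.5 µM in dispensed solution, before mixing | measured by = fluorescence polarization (mP), excitation 525 nm, emission 598 nm | incubation = enzyme-compound preincubation 30 min, then probe labeling 45 min, 25 °C | buffer or medium = Tris-NaCl-Pluronic buffer, pH 8.0 | compound = single dose 7.94 µM | also added = FP-Rh probe, 375 nM dispensing solution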
zVAD death inh = blocks zVAD induced death of L929 cells. L929 zVAD necroptosis rescue, ATP luminescence, 24 h; with zVAD 60 µM. viability rescue, % at 10 µM. 220,000 compounds, 0.38% hits;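 active = activation, scaled between plate controls, above about 75%, limit read from the data; inactive = activation under that limit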;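 note: 0% = zVAD with DMSO and 100% = DMSO alone without zVAD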
PfM18AAP inh = blocks P. falciparum M18 aspartyl aminopeptidase | recombinant PfM18AAP, H-Glu-NHMec fluorogenic cleavage | inhibition, % at 7.35 µM | 290,000 compounds, 1.2% hits;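 active = inhibition above the campaign mean inhibition over all tested compounds plus 3 SD, cut at about 28% in these data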;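 note: 0% = plate median of test compound wells and 100% = 2 mM ZnCl2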
The depositor's hits bear a star.

`Cc1cccc2c(N)c3c(nc12)N(C)CC3` gave Hep lipid drop -16.2 and PfM18AAP inh 31.3*.
`C/C(=N\OC(=O)c1ccc(C)cc1)c1sc(C)nc1C` gave TbHK1 inh 21.6, TNF necrop inh -2.4, Hep lipid drop 0.7, RBBP9 inhibitor 3.8, zVAD death inh 0.3 and PfM18AAP inh -7.5.
For Cc1cccc(NC(=O)c2sc3nc(N)c(C#N)cc3c2N)c1 the results were TbHK1 inh -10.2, TNF necrop inh 3.5, Hep lipid drop 11.6, RBBP9 inhibitor -4.7, zVAD death inh 2.7 and PfM18AAP inh 28.1*.
For CCn1c([N+](=O)[O-])nc2c1c(=O)[nH]c(=O)n2C the results were TbHK1 inh -9.9, TNF necrop inh 50.7*, Hep lipid drop 2.9, RBBP9 inhibitor -4.0, zVAD death inh -1.9 and PfM18AAP inh -16.2.
O=C(NC1CC2CCCC(C1)N2C(=O)Nc1ccc(Cl)c(C(F)(F)F)c1)C1CC1 (stereo unspecified) was read as TbHK1 inh -4.1, TNF necrop inh 0.2, RBBP9 inhibitor -5.1, zVAD death inh 0.5 and PfM18AAP inh 3.1.
`Cn1c(CSc2nc3ccccc3s2)n[nH]c1=S` gave TbHK1 inh -8.0, TNF necrop inh -0.1, Hep lipid drop -4.8, RBBP9 inhibitor -0.5, zVAD death inh 1.5 and PfM18AAP inh 30.0*.
`CSc1sc(C(=O)NCC2CC2)cc1S(=O)(=O)C(C)C` gave TbHK1 inh -5.7, TNF necrop inh 1.2, Hep lipid drop 33.0, RBBP9 inhibitor 1.5, zVAD death inh 0.1 and PfM18AAP inh -0.2.
Cc1ccc(-c2nnn(CC(=O)N(CC(=O)NC3CCCCC3)c3cnc4ccccc4c3)n2)o1 was read as TbHK1 inh 1.8, TNF necrop inh 0.9, RBBP9 inhibitor -9.2, zVAD death inh -0.2 and PfM18AAP inh 32.3*.
`CC1=C(C(=O)Nc2ccccc2C(F)(F)F)C(c2ccc(C)s2)NC(=S)N1` (stereo unspecified) gave TbHK1 inh -4.1, TNF necrop inh -0.9, Hep lipid drop -1.3, RBBP9 inhibitor -5.1, zVAD death inh 1.9 and PfM18AAP inh -5.8.
For CCC(C)c1ccc(O)c(NC(=O)c2cncc(Br)c2)c1 (stereo unspecified) the results were TbHK1 inh 9.3, TNF necrop inh 78.2*, Hep lipid drop -8.5, RBBP9 inhibitor -15.4, zVAD death inh 1.8 and PfM18AAP inh 2.3.
Screening O=C(Nc1ccc(NC(=O)c2ccc(Cl)cc2Cl)cc1)c1cccs1 returned Hep lipid drop -12.7 and PfM18AAP inh 0.6.
COc1ccc(CCNC(=O)/C=C/c2ccco2)cc1OC was read as PfM18AAP inh -24.8.
COc1cc(CNc2ccc3c(c2)CCC3)cc(OC)c1O was read as TbHK1 inh 2.2, TNF necrop inh -1.4, Hep lipid drop -5.7, RBBP9 inhibitor -10.3, zVAD death inh 1.5 and PfM18AAP inh 37.6*.
`CCOc1ccc(N/C(=N/c2nc(C)cc(C)n2)NC(C)=O)cc1` gave TbHK1 inh 2.4, TNF necrop inh 0.0, Hep lipid drop -4.8, RBBP9 inhibitor 1.4, zVAD death inh -0.5 and PfM18AAP inh -7.2.
`O=C1CCC(=O)N1c1cccc(OS(=O)(=O)c2ccccc2)c1` gave TbHK1 inh 1.3, TNF necrop inh 1.0, Hep lipid drop 16.4, RBBP9 inhibitor -4.8, zVAD death inh -0.2 and PfM18AAP inh 35.7*.
For CCOC(=O)c1c(C)[nH]c(C2=NNC(=NC3CC3)SC2)c1C the results were TbHK1 inh -10.3, TNF necrop inh 1.4, Hep lipid drop 14.9, RBBP9 inhibitor -3.3, zVAD death inh 12.2 and PfM18AAP inh 43.6*.
O=C(CNc1cccc2ccccc12)N/N=C/c1ccc(OC(=O)/C=C/c2ccco2)cc1 was read as TbHK1 inh -8.0, TNF necrop inh -0.5, Hep lipid drop -1.2, RBBP9 inhibitor 0.5 and PfM18AAP inh 28.4*.
O=C(NNc1cccc(Cl)n1)c1cccnc1Cl was read as TbHK1 inh -10.2, TNF necrop inh 1.7, Hep lipid drop 7.9, RBBP9 inhibitor 5.0, zVAD death inh 1.3 and PfM18AAP inh 31.5*.
Cc1cc(C)nc(/N=C(\N)Nc2ccccc2-c2ccccc2)n1 was read as TbHK1 inh 10.2, TNF necrop inh 4.5, Hep lipid drop -1.2, RBBP9 inhibitor -3.0, zVAD death inh 0.0 and PfM18AAP inh -2.9.
For Cc1cc(C)cc(C(=O)Nn2cnnc2)c1 the results were Hep lipid drop -4.5 and PfM18AAP inh 31.4*.
`Cc1ccc2oc(=O)c(/C=C(\O)c3sc(C)nc3C)nc2c1` gave TbHK1 inh -22.6, TNF necrop inh 6.2, Hep lipid drop -5.9, RBBP9 inhibitor -2.1, zVAD death inh 0.6 and PfM18AAP inh 28.6*.
`Cc1nn(Cc2c(F)cccc2Cl)c(C)c1[N+](=O)[O-]` gave TbHK1 inh 8.7, TNF necrop inh 76.3*, Hep lipid drop -37.1, RBBP9 inhibitor 7.1, zVAD death inh 1.4 and PfM18AAP inh -5.1.
For COC(=O)C1=C(NC(=O)c2cccs2)CCS1 the results were TbHK1 inh 66.2*, TNF necrop inh -0.3, RBBP9 inhibitor 3.5, zVAD death inh 0.1 and PfM18AAP inh 3.3.
Screening Cc1cccc2c(C(=O)Nn3cnnc3)cc(-c3ccccc3Cl)nc12 returned TbHK1 inh 7.9, TNF necrop inh 0.3, RBBP9 inhibitor -11.5, zVAD death inh -0.4 and PfM18AAP inh 44.9*.
For O=c1c2ccccc2sn1-c1cc(S(=O)(=O)N2CCOCC2)ccc1N1CCOCC1 the results were TbHK1 inh 50.1*, TNF necrop inh -4.3, RBBP9 inhibitor 44.8*, zVAD death inh 1.3 and PfM18AAP inh 30.6*.
Screening O=c1cc(-c2ccccc2Cl)oc2cc(O)cc(O)c12 returned TbHK1 inh -0.6, TNF necrop inh 0.5, Hep lipid drop 0.9, RBBP9 inhibitor -1.5, zVAD death inh 1.4 and PfM18AAP inh -5.9.
For CCOc1ccccc1C1CC(=O)Nc2cc(OC)c(OC)cc21 (stereo unspecified) the results were Hep lipid drop 1.3 and PfM18AAP inh 0.7.
Cc1ccc(NNC(=O)Nc2ccc(Cl)cc2)nn1 was read as TbHK1 inh 0.2, TNF necrop inh -0.7, Hep lipid drop -1.9, RBBP9 inhibitor 2.7, zVAD death inh 0.2 and PfM18AAP inh 31.5*.
`O=C(NCc1ccco1)c1cccnc1-c1nc2ccccc2s1` gave TbHK1 inh -8.7, TNF necrop inh -4.9, Hep lipid drop 1.3, RBBP9 inhibitor -10.7, zVAD death inh -0.1 and PfM18AAP inh 30.9*.
For Cc1cc(C)c2sc(N)nc2c1 the results were TbHK1 inh -4.1, TNF necrop inh 0.1, Hep lipid drop 1.4, RBBP9 inhibitor 6.9, zVAD death inh 50.6 and PfM18AAP inh -1.7.

Screening data (PubChem BioAssay)
